For this data set, the system named is MS2 coat protein. The experiment in a line: apparent Kd, MS2 coat protein; higher = weaker binding; RNA-MaP array. Put shortly:
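Designs measured on fewer than 10 clusters were excluded from the data. The rest were RNAs transcribed from sequenced DNA templates on an Illumina sequencing chip and incubated at room temperature, with or without input ligand, with fluorescently labeled MS2 coat protein at 1.5 nM to 3 μM for 0.8–1.5 h at the lowest to 10–20 min at the highest concentrations. Apparent Kd is the median of the per-cluster binding-curve fits.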

The mark [1] stands for this setting: designed as: ON switch for flavin mononucleotide, no ligand.
Setting [2] is: ligand present: flavin mononucleotide, designed as: ON switch for flavin mononucleotide.
[3] abbreviates: designed as: OFF switch for flavin mononucleotide, no ligand.
The mark [4] stands for this setting: ligand present: flavin mononucleotide, designed as: OFF switch for flavin mononucleotide.
The mark [5] stands for this setting: designed as: ON switch for theophylline, no ligand.
Setting [6] is: ligand present: theophylline, designed as: ON switch for theophylline.
The mark [7] stands for this setting: designed as: ON switch for tryptophan, no ligand.
Where [8] appears, read: ligand present: tryptophan, designed as: ON switch for tryptophan.
[9] abbreviates: designed as: OFF switch for tryptophan, no ligand.
Where [10] appears, read: ligand present: tryptophan, designed as: OFF switch for tryptophan.
Where [11] appears, read: ligand present: theophylline, designed as: OFF switch for theophylline.

Broadly, the apparent Kd is the concentration giving half-maximal binding under the conditions of the assay. “GCUAAUCCAGGAGGAUAUAGGUUCUUUUCUACACAUGAGGAUCACCCAUGUGCAUCCCGGCGUACCUAGAAGGCCUGUCUAAAA”: the “apparent Kd” value is, setting by setting: under setting [1], 25.9 nM; under setting [2], 15.5 nM.

For “CGCCCUAAAGAUAAGGAUAUUCAGUUAGUAACAUGAGGAUCACCCAUGUGCACAUUUCACUUGAUGAAGAAGGUAUCUGGAACAUU”, the “apparent Kd” value under setting [1] is 8.27 nM and the “apparent Kd” value under setting [2] came to 6.1 nM.

“CGACGAUCAGAAGGAUAUUAAAUCGUCAAUCUCGUGACAUGAGGAUCACCCAUGUAGCCCGUGGUUAAGAAGGUCUUGGUUGUG”: the “apparent Kd” value reads like this: under setting [3], 92.4 nM; under setting [4], 58 nM.

“AUAGAGGAUAAAGGAUAUGAGGUGAACAUCGAUUCAGAAGGUUAUCAGGAUACAUGAGGAUCACCCAUGUUUCCUUUGCUGUUG”: the “apparent Kd” value by setting is: under setting [1], 38.5 nM; under setting [2], 22.9 nM.

For the sequence “UAACAUUGCUAGAAGGGCGGUCAUCAGAUGGCCGCAGGAUAUAGACAUGAGGAUCACCCAUGUGAAGGGCAGGUUGUUCUAGUU”, the “apparent Kd” value reads like this: under setting [1], 18.1 nM; under setting [2], 22.5 nM.

For “AUGUUCGUAAAGAAGGAUCAGGUGAUAUAUGUCAACAUGAGGAUCACCCAUGUGCGGGACGUAAGAUAGGAUAUUUGAGAUCAU”, the “apparent Kd” value came out at 14.3 nM under setting [3] and 10.8 nM under setting [4].

As to “GUUCCCUCACAGAAGGAGUGUGUUAGUUGCACAUGAGGAUCACCCAUGUAAUAAACACGUGGCCACUAGGAUAUGUUAAACUGC”, the “apparent Kd” value under setting [1] amounted to 12.9 nM and the “apparent Kd” value under setting [2] is 10.8 nM.

As for “CGAGUCUUAUAGAAGGUAGACAUGAGGAUCACCCAUGUACUGGCAACGAAUAGUCGUAGUACACCUAAGGAUAUAUGGGAUGAG”, the “apparent Kd” value reads like this: under setting [1], 74.7 nM; under setting [2], 52.3 nM.

On to “GUAACGGAAGGAUAUACGCUUUAAUGGACAGGUUCGAUGGCACAUGAGGAUCACCCAUGUAGAAGGUCCCUAAA”, for which the “apparent Kd” value reads like this: under setting [3], 10.8 nM; under setting [4], 13.4 nM.

For “AACAGUAUUAUAGAUACCAGCAGGUCAUAAGACAUGAGGAUCACCCAUGUGAAUGAGGUAUGCCCUUGGCAGCUAUGAGGUCCUC”, the “apparent Kd” value came to 173 nM under setting [5] and 128 nM under setting [6].

Take “ACUCAUGCAAAGGAUAUAACAGUUACAGACUGAUUAGAAGGUUGGACAUGAGGAUCACCCAUGUACGACGCGGU”: the “apparent Kd” value worked out at 9.13 nM under setting [3] and 28.4 nM under setting [4].

For “GUGAUGCAGCAGAAGGGAUCGCUAAGGUUGUAAUCAGGAUAUGCAGUCGCUAGGGCGCCUCGACAUGAGGAUCACCCAUGUUUG”, the “apparent Kd” value amounted to 52.7 nM under setting [3] and 61.7 nM under setting [4].

On to “GGGACACAUGAGGAUCACCCAUGUUGAUGACUUUGAGGAUAUUAGCAAAUUCUGGUCCGCUAAGAAGGCAAGGAAG”, for which the “apparent Kd” value came out at 18.8 nM under setting [1] and 9.82 nM under setting [2].

For “UCCGCGGAGACGGCCGCCACUGAGUGAGAAGUCGUGCUCUAACUACAUGAGGAUCACCCAUGUCCCAGGACCGGGUCGAAGUGUU”, the “apparent Kd” value by setting is: under setting [7], 214 nM; under setting [8], 103 nM.

On to “AUAUCUUCCACGGCCGCCACUGAAUGGUGCCCAAGGUCGAUCGCAGACAUGAGGAUCACCCAUGUCAGGACCGGGUGGUACUACG”, for which the “apparent Kd” value by setting is: under setting [9], 14.7 nM; under setting [10], 33 nM.

Consider “CCGGCGCGAUUAUGGGUUUGCUUUUACGAUACCAGCCGCGUUCCGGGCCCUUGGCAGCGUGUAACAUGAGGAUCACCCAUGUUCA”, for which, under setting [11], the “apparent Kd” value is 13.2 nM.

“AAUCAACUUAGAGGAUAUAAGCUUAAAAUAGGGUUAGAAGGCUAUGGUACUAAUGAUCCGUCAACAUGAGGAUCACCCAUGUAG”: the “apparent Kd” value under setting [3] was 45 nM and the “apparent Kd” value under setting [4] came to 37.2 nM.

Turning to “CAUCAGGGAUCAGGAUAUACAAUGGGUACAUGAGGAUCACCCAUGUAGACGCCAACACUGUCAUUGUAGAAGGGAUUGAGCGAA”, the “apparent Kd” value was 55.1 nM under setting [1] and 29.8 nM under setting [2].

For the sequence “AACAGACGAGACGAUACCAGUCUCUUAGCGCACAUGAGGAUCACCCAUGUUGGCAAGCUCGACCCUUGGCAGCGUACCUUUGAUC”, the “apparent Kd” value under setting [5] worked out at 24.4 nM and the “apparent Kd” value under setting [6] was 14 nM.

Turning to “UAGUAUGGCACAGGAUAUACAAUUAAUAUGCGGGUAGAAGGGUGGUAUCGACAUGAGGAUCACCCAUGUUAGGAAGAAACACAC”, the “apparent Kd” value by setting is: under setting [1], 134 nM; under setting [2], 78.2 nM.

Consider “GUUUUGCGAAUAGGAUAUAGUAAUGAUUCAGGAAGCCUGAACAUGAGGAUCACCCAUGUGCCAUCCUAGAAGGAUUCGCACGUG”, for which the “apparent Kd” value amounted to 359 nM under setting [1] and 186 nM under setting [2].

For “UCAUAGUCAGGAUAUUUAUUUGGCGGAGACUGCGGCCACCGAAAGAAGGGACAUGAGGAUCACCCAUGUAUCGG”, the “apparent Kd” value is 16.3 nM under setting [3] and 26.9 nM under setting [4].

In the case of “AGGAAUGUCACGGCCGCCACUGACGCUAAAAUGGGCUCGAGCCGACAUGAGGAUCACCCAUGUUCCAGGACCGGGUGAAUCCUGG”, the “apparent Kd” value amounted to 174 nM under setting [7] and 123 nM under setting [8].

For the sequence “GGAGUUCUAGGAUAUAAUUCGUGGUACAUGAGGAUCACCCAUGUCGCUGAUGCAUCGCCUUUAGAAGGAGAGAUCU”, the “apparent Kd” value under setting [3] came out at 9.03 nM and the “apparent Kd” value under setting [4] stood at 9.49 nM.

In the case of “AGAAGGGACGAGAAGGUACGAUCGAGUAAACUAUGAUAUGGGCACAUGAGGAUCACCCAUGUAUGUAAGGAUAUCGCAUCUCCA”, the “apparent Kd” value under setting [1] was 50.5 nM and the “apparent Kd” value under setting [2] turned out to be 41.1 nM.

For the sequence “UUACACAUGAGGAUCACCCAUGUCUGGGAGCGAGGACCGGUACGGCCGCCACUCGAAUUGUCAGGGCUAUGCCGGACGAUGCAUC”, the “apparent Kd” value is, setting by setting: under setting [7], 17.1 nM; under setting [8], 21.1 nM.

Consider “CGACAGCACAUAGGAUAUCAGCAAGAACUAACAUGAGGAUCACCCAUGUAUGGAUGAACAUAAAAUGAGAAGGAAGGCGAAUUA”, for which the “apparent Kd” value reads like this: under setting [1], 22.2 nM; under setting [2], 17.9 nM.

As for “AGUCCUCUGUACCCUGAUGCCCUCACUUUACGAGGACCGGUACGGCCGCCACUCGAAUCCCAACAUGAGGAUCACCCAUGUCGAC”, the “apparent Kd” value came to 34.8 nM under setting [9] and 39.7 nM under setting [10].

Consider “CUCGUGUUAGGAUAUGACGUCCCGCGCUCCGUUAACUAAUUUCAGAAGGAACAUGAGGAUCACCCAUGUUGGUG”, for which the “apparent Kd” value runs as follows: under setting [3], 150 nM; under setting [4], 59.7 nM.

Turning to “GCGAGGAGGCAGAAGGACUAAAACACGCUACAAGUAGGAUAUGCAUCCUGCACACAUGAGGAUCACCCAUGUAGAUCCUAUCGC”, the “apparent Kd” value reads like this: under setting [3], 78 nM; under setting [4], 151 nM.

With “GCAGGACAUGAGGAUCACCCAUGUGAUACUAUGACAGGAUAUGAUUGAAAACUUACUAGAACAGAAGGGUCGUGUA”, the “apparent Kd” value reads like this: under setting [1], 94.3 nM; under setting [2], 34.5 nM.

For the sequence “GCUUUAUUAGGAUAUGUAACCGUUAACAUGAGGAUCACCCAUGUUGAUUCUCAAGAGACCACAGAAGGAAUAAAAG”, the “apparent Kd” value by setting is: under setting [3], 289 nM; under setting [4], 240 nM.

For “AAGGAGGAGCAAGGAUAUCAGUGUAUACGCCACAUGAGGAUCACCCAUGUCCGGAGCGAGAUUCCUGAGAAGGUGCCGCCUAGC”, the “apparent Kd” value runs as follows: under setting [1], 7.25 nM; under setting [2], 6.47 nM.

Turning to “UGCGACAAGUGAAUACUUUGUUCUAGAGAUACCAGUUCCCGAGUGAACCCUUGGCAGCUCCCAACAUGAGGAUCACCCAUGUAUU”, the “apparent Kd” value was 14.5 nM (designed as: OFF switch for theophylline, no ligand) and 28.5 nM under setting [11].

Regarding “GACUACAUAGUCAGGAUAUGUGAUUAAUAAUAUCAACAGAAGGGACAUGAGGAUCACCCAUGUGUGCGAGUGGA”, the “apparent Kd” value runs as follows: under setting [3], 14.5 nM; under setting [4], 33.2 nM.

In the case of “UAUAAGGGUCAGAAGGCAGUGGCGCAGAAUGACUGAGGAUAUGAUAACCGGUAAUUUAACAUGAGGAUCACCCAUGUCUACAAC”, the “apparent Kd” value is 11.7 nM under setting [1] and 10.2 nM under setting [2].

Values taken from the EternaBench riboswitch data.
